Reference: ChEMBL document CHEMBL1148860, “A non-toxic Hsp90 inhibitor protects neurons from Abeta-induced toxicity” (Bioorg Med Chem Lett, 2007)
The source made the active and inactive calls. The calls are words filed in the database; no cut-off is given here.

Tests used:
SK-BR-3 [1] = assay: Antiproliferative activity against SKBR3 cells; type: functional, cell-based; settings: Homo sapiens
In short: (§1)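 MCF-7 and SkBr3 cells incubated with compound over a range of concentrations up to 100 µM. Viable cells quantitated by MTS/PMS assay. Triplicate wells per experiment, three independent experiments; IC50 from dose–response, values as means ± SE.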

[2] = Cytotoxicity against rat neuronal cells at 10 uM after 24 hrs; type: cell-based; settings: neuron
In short: (§2)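 Neuronal cultures given compound alone (10 µM) or DMSO vehicle. Viability read at 24 h and after 72 h. Percentage surviving neurons taken from three separate experiments, mean ± SE.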

MCF7 [3] = assay: Antiproliferative activity against MCF7 cells; type: functional, cell-based; settings: Homo sapiens; in short: as §1
SK-BR-3 [4] = assay: Antiproliferative activity against SKBR3 cells upto 100 uM; type: functional, cell-based; settings: Homo sapiens; in short: as §1
BMEC = assay: Permeability across BMECs; type: ADME, cell-based, Bos taurus; settings: cattle, TDE = time-dependent effect
In short: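 Primary bovine BMEC monolayers mounted in a side-by-side diffusion chamber. Compound in the receiving chamber sampled over time, up to 90 min.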

Cerebral cortex neuron [5] = assay: Increase in Hsp70 level in rat primary cortical neurons at 0.2 uM after 48 hrs; type: functional, cell-based
In short: (§3)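 Primary cortical neurons incubated 48 h with compound, concentrations from 1 nM to 10 µM. Hsp70 levels measured against DMSO controls.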

[6] = Cytotoxicity against rat neuronal cells at 10 uM after 72 hrs; type: cell-based; settings: neuron; in short: as §2
LNCaP [7] = assay: Degradation of Hsp90 client protein androgen receptor in LNCap cells upto 1 uM; type: functional, cell-based; settings: Homo sapiens
In short: (§4)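 LNCaP prostate cancer cells, which carry a mutated androgen receptor, exposed to compound from 10 nM upward. Hsp90 induction and loss of client proteins AR and AKT assessed.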

Cortical neurone [8] = assay: Inhibition of beta-amyloid (25-35)-induced toxicity in embryonic rat brain primary cortical neurons after 48 hrs; type: functional, tissue-based
In short: (§5)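 Primary cortical neurons pretreated with compound at a series of concentrations, then challenged with Aβ25–35 (10 µM), or Aβ1–42 in fewer cultures. Neurons labelled with calcein-AM (live) and propidium iodide (dead) and counted in several fields by fluorescence microscopy. EC50 taken from percentage survival.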

LNCaP [9] = assay: Degradation of Hsp90 client protein AKT in LNCap cells upto 1 uM; type: functional, cell-based; settings: Homo sapiens; in short: as §4
Cerebral cortex neuron [10] = assay: Increase in Hsp70 level in rat primary cortical neurons at 1 nM after 48 hrs relative to control; type: functional, cell-based; in short: as §3
MCF7 [11] = assay: Antiproliferative activity against MCF7 cells upto 100 uM; type: functional, cell-based; settings: Homo sapiens; in short: as §1
LNCaP [12] = assay: Induction of Hsp90 protein in LNCap cells expressing mutated androgen receptor at 10 nM; type: functional, cell-based; settings: Homo sapiens; in short: as §4
Cortical neurone [13] = assay: Inhibition of beta-amyloid (1-42)-induced toxicity in embryonic rat brain primary cortical neurons after 48 hrs; type: functional, tissue-based; in short: as §5

Row | Activity (BMEC) | SMILES | Activity (SK-BR-3 [1]) | Activity [2] | Activity (MCF7 [3]) | Activity (SK-BR-3 [4]) | Activity (Cerebral cortex neuron [5]) | Activity [6] | Activity (LNCaP [7]) | Activity (Cortical neurone [8]) | Activity (LNCaP [9]) | Activity (Cerebral cortex neuron [10]) | Activity (MCF7 [11]) | Activity (LNCaP [12]) | Activity (Cortical neurone [13])
1 | – | COC1=C2C[C@@H](C)C[C@H](OC)[C@H](O)[C@@H](C)/C=C(\C)[C@H](OC(N)=O)[C@@H](OC)/C=C\C=C(/C)C(=O)NC(=CC1=O)C2=O [GELDANAMYCIN] | Dose-dependent effect | Active | Dose-dependent effect | – | – | – | – | – | – | – | – | – | –
2 | tde | CO[C@H]1[C@H](O)[C@@H](O)[C@H](Oc2ccc3cc(NC(C)=O)c(=O)oc3c2)OC1(C)C | – | – | – | inactive | Active | Not Active | inactive | Active | inactive | Active | inactive | Active | Active
